Source: PubChem
NPY1 pot ag: NPY-Y1 receptor potentiators or agonists, primary screen, cell-based; 0.37% of 220,000 active; NPY-Y1 expressing cells, potentiator/agonist activation; Neuropeptide Y receptor type 1 (Homo sapiens), P25929; AID 1304, 2008; activation, % at 3.6 µM; in the data active = activation above about 33%, passing the limit was not always enough;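 note: cells stimulated with NPY at EC10 then isoproterenol at EC100; 0% = low agonist plus stimulus and 100% = saturating agonist plus stimulus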
Target sequence (P25929 whole entry, looked up): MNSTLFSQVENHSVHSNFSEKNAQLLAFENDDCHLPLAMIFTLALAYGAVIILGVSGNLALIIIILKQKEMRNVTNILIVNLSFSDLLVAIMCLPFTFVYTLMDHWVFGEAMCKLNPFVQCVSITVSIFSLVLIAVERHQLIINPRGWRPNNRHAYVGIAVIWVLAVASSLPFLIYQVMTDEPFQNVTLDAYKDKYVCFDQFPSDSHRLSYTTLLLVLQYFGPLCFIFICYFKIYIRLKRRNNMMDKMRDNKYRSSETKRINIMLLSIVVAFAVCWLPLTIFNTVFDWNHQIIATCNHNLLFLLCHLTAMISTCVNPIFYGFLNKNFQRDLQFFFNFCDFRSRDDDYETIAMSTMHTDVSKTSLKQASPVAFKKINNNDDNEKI
NPY-Y1 antag: NPY-Y1 receptor antagonists, primary screen, cell-based; HEK293-CNG Y1 cells, membrane potential fluorescence; NPY at EC95, then isoproterenol; inhibition, % at 3.6 µM; 1% of 200,000 active; Neuropeptide Y receptor type 1 (Homo sapiens), P25929; AID 1040, 2008;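 active = inhibition above the campaign mean inhibition of all tested compounds plus 3 SD, cut at about 20% in these data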;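 note: 0% = DMSO wells given NPY plus isoproterenol and 100% = isoproterenol alone without NPY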
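Benchmarks – high control isoproterenol alone, low control NPY with isoproterenol · Material – HEK293 Y1/CNG channel cell line · Times – dye 3 h, compound 60 min room temperature, stimulation 45 min · Probe or stimulus – NPY (25 nM), isoproterenol (1 µM), Ro 20-1724 (25 µM) · Evaluation – % inhibition of NPY effect · Signal – fluorescence, membrane potential probe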
NPY2 pot ag: NPY-Y2 potentiators or agonists, primary screen, cell-based. Neuropeptide Y receptor type 2 (Homo sapiens), P49146. cells expressing NPY-Y2, potentiator/agonist read-out. activation, % at 3.6 µM. 0.45% of 220,000 active. AID 1359, 2008; in the data active = activation above about 27%;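 note: cells stimulated with NPY near EC25 plus isoproterenol at EC100; 0% = vehicle plus submaximal agonist and 100% = vehicle plus saturating agonist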
S1P4 antag: S1P4 receptor antagonists, primary screen, cell-based. S1P4-expressing cells, antagonist mode, reporter read-out. AID 1510, 2009. 0.26% of 220,000 active. inhibition, % at 4.98 µM; in the data active = inhibition above about 29%;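 note: 0% = wells stimulated with agonist and 100% = vehicle wells without agonist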
NPY-Y2 antag: NPY-Y2 receptor antagonists, primary screen, cell-based; inhibition, % at 2.7 µM; 0.99% of 140,000 active; NPY-Y2 expressing cells, antagonist mode; Neuropeptide Y receptor type 2 (Homo sapiens), P49146; in the data active = inhibition above about 17%;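 note: 0% = vehicle with agonist challenge and 100% = reference antagonist with challenge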
S1P4 ag: S1P4 receptor agonists, primary screen, cell-based. Sphingosine 1-phosphate receptor 4 (Homo sapiens), O95977. S1P4-expressing cell line, agonist reporter assay. activation, % at 4.98 µM. 0.35% of 220,000 active; in the data active = activation above about 11%;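 note: 0% = DMSO vehicle and 100% = reference agonist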
An asterisk follows results filed as active; · = no result shown. In the library only some 2.4% were active in any assay of this set; here they are far more common.

SMILES	NPY1 pot ag	NPY-Y1 antag	NPY2 pot ag	S1P4 antag	NPY-Y2 antag	S1P4 ag
COc1ccc(-c2nnc(CSc3nc4ccccc4c(=O)n3CC(C)C)o2)cc1OC	-30	26*	-37	-9	28*	0
COC(=O)CN1C(c2ccccc2)=Nc2ccc(Cl)cc2C1c1ccccc1 (configuration not stated)	-6	27*	-4	10	22*	-1
Nc1cc(C(=O)N/N=C/c2cccc([N+](=O)[O-])c2)n[nH]c1=O	15	·	9	-10	·	1
CCCn1c(C)cc(C(=O)COC(=O)CN=C2NS(=O)(=O)c3ccccc32)c1C	13	-1	9	-14	1	-1
Cc1cc(C)c(S(=O)(=O)Nc2ccc(OCC(=O)O)cc2)c(C)c1	47*	-8	51*	-13	-1	-2
Brc1ccc(-c2csc(Nc3nc(-c4ccc(Br)cc4)cs3)n2)cc1	-11	·	-12	0	·	1
COc1cccc(Oc2cn[nH]c2-c2ccc(OC)cc2O)c1	-5	-4	-10	1	4	0
CCOC(=O)Cn1c(=O)oc2cc(S(=O)(=O)NC3CCCc4ccccc43)ccc21 (configuration not stated)	63*	-12	37*	12	0	1
Cc1ccc2c(CSc3nc4ccccc4c(=O)n3CCCO)cc(=O)oc2c1C	-28	31*	-22	5	28*	0
O=C(NC1CCCC1)C(c1cccs1)N(CC1CCCO1)C(=O)Cc1cccs1 (configuration not stated)	-14	26*	-14	-11	18*	-2
COc1ccc(C(=O)NN(C)c2nc(C(F)(F)F)nc3ccccc23)cc1	-16	21*	-19	10	·	0
CC(C)c1cc(C(=O)Nc2cccc(C(F)(F)F)c2)no1	-27	2	-9	-6	4	-2
CCCn1c(=O)c2ccccc2n2c(SCc3cc(=O)n4ccsc4n3)nnc12	1	21*	-1	-2	3	0
N=c1c(C(=O)NCc2ccc(F)cc2)cc2c(=O)n3ccccc3nc2n1CCCN1CCOCC1	23	-1	25	-29	6	14*
O=C(Nc1cc(C(F)(F)F)ccc1N1CCOCC1)C1Cc2ccccc2CN1C(=O)c1ccco1 (configuration not stated)	2	26*	8	0	19*	-3
CCCCC1NC(=S)N(C2CCCCC2)C1=O (configuration not stated)	-18	-1	2	-7	2	0
CCCn1c(=O)c2ccccc2n2c(SCCOc3ccc(Cl)cc3)nnc12	-13	9	-4	-5	13	0
CCNc1nc(NCC)n2c(SCC(=O)c3ccccc3Cl)nnc2n1	6	3	-7	-3	·	-2
Cc1cc(C)n2ncc(C(=O)NC3CCCCC3)c2n1	9	3	3	-21	·	2
Cc1ccnc(NC(=O)COc2ccc3oc4c(c3c2)CCCC4)c1	-31	21*	-7	-9	11	0
CCCOc1ccc(/C(O)=C2/C(=O)C(=O)N(CCN(C)C)C2c2ccncc2)cc1 (configuration not stated)	15	1	8	-3	2	36*
Cc1ccccc1Nc1c(-c2cccnc2)nc2cccc(C)n12	39*	-2	29*	-24	·	2
Cn1c(=N)n(CC(O)c2cccc3ccccc23)c2ccccc21 (configuration not stated)	-70	34*	-7	-2	24*	-1
COc1ccc(-c2nc(C#N)c(NCc3cccnc3)o2)cc1OC	-6	8	1	8	0	-1
CC(=O)N1C(=O)CC(C)N(C(C)=O)c2ccc([N+](=O)[O-])cc21 (configuration not stated)	0	2	8	3	2	0
SMILES	NPY1 pot ag	NPY-Y1 antag	NPY2 pot ag	S1P4 antag	NPY-Y2 antag	S1P4 ag
COc1ccc(C2(C(=O)Nc3ccc(C)c(C)c3)CCOCC2)cc1	5	5	-9	-11	·	-2
O=C(O)C1CSC(c2ccccc2Cl)N1C(=O)c1ccc(Cl)cc1 (configuration not stated)	37	-2	13	-13	8	1
CC1(C)CC(C(CCN(Cc2ccccc2)C(=O)c2ccco2)c2ccc(F)cc2)CCO1 (configuration not stated)	-18	29*	-4	-19	33*	0
CCN(CC)c1ccc(NC(=O)CN2CCN(S(=O)(=O)c3cc(Cl)ccc3OC)CC2)cc1	53*	-11	33*	5	-2	-4
Cc1cc(NC(=O)CN2C(=O)NC(C)(c3ccc(Cl)cc3)C2=O)no1 (configuration not stated)	-11	-4	17	2	·	1
O=C(Cc1cccs1)N(Cc1cccs1)C1(C(=O)NC2CCCCC2)CCCCC1	-25	52*	-8	0	37*	-1
COc1ccc(NC(=S)NNC(=S)Nc2cccc(C(F)(F)F)c2)cc1	43*	·	27	-6	·	2
Cc1ccc(-c2[nH]nc(N)c2N=Nc2cccc(Cl)c2C)cc1	46*	-1	17	-22	-3	0
O=C(COc1ccc(/C=N/NS(=O)(=O)c2ccccc2)cc1)Nc1cccc(Cl)c1	25	43*	8	-2	18*	0
O=C1CCCC2=C1C(c1cccc(O)c1)C1=C(N2)c2ccccc2C1=O (configuration not stated)	20	0	-6	-3	·	1
CC(=O)c1sc(NC(=O)C2(F)C(F)(F)C(F)(F)C(F)(F)C(F)(F)C2(F)F)nc1C	56*	-4	54*	-2	3	0
CCC(C)(C)NC(=O)C(c1ccc(C)cc1)N(Cc1ccco1)C(=O)Cn1nnc2ccccc21 (configuration not stated)	-122	25*	-22	-2	61*	-2
O=C(NNc1c2ccccc2nc2ccccc12)c1ccccc1O	32	-9	16	-22	-7	3
COC(=O)c1nc(N)sc1C	-4	0	-4	-2	·	0
CCC(=O)OCc1c(C(F)(F)F)nn(C)c1Sc1ccc(Cl)cc1	1	4	-10	-5	10	4
CCN(NC(=O)C(O)(c1ccc(F)cc1)c1ccc(F)cc1)C(=O)c1ccccc1	-20	23*	-26	6	25*	1
Cc1ccc(NC(=O)c2cc(-c3ccc(C)o3)nc3ccccc23)cc1	-187	118*	-132	2	115*	-1
O=C(COc1ccc(Cl)cc1)N1CCN(C(=O)c2cccs2)CC1	-7	6	-9	-18	·	0
CCC(C)(C(=O)NC1CCCCC1)N(Cc1cccs1)C(=O)Cc1cccs1 (configuration not stated)	-42	59*	1	-4	39*	2
Clc1ccc(CN2CCCCCCC2)cc1	18	3	-2	6	4	-1
